Results on 6 molecules are retold here after ChEMBL document CHEMBL1124259, “C-nor-9,11-secoestranes as modified estrogens and fertility regulation” (1988).

Assay type in all cases: functional
Assay [1] relates to Rattus norvegicus. The assay can be described thus: Antiimplantation activity as minimum effective dose after oral administration. The following applies: read-out: MED. The method in brief:
(§1)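 Colony-bred adult female rats (150–170 g) were dosed orally with the compound as a gum acacia suspension on days 1–7 postcoitum, five to seven animals per group. Implants were counted by laparotomy on day 10 of pregnancy. The value is the minimum dose at which implants were totally absent from both uterine horns.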

Assay [2] deals with Rattus norvegicus. Put plainly: Antiimplantation activity as minimum effective dose after subcutaneous administration. The following applies: sc, read-out: MED. The method in brief: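 Compound was given subcutaneously in 0.5 mL propylene glycol–saline (1:1, v/v) to colony-bred adult female rats (150–170 g) on days 1–7 postcoitum, five to seven animals per group. Laparotomy on day 10 of pregnancy counted implants. The minimum dose giving total absence of implants in both uterine horns was recorded.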

Assay [3] concerns Rattus norvegicus. The assay can be described thus: Antiimplantation activity as minimum effective dose after peroral administration. As to conditions: po, read-out: MED. The method in brief: as §1
For assay [4], the system named is Rattus norvegicus. Put plainly: Antiimplantation activity was measured as minimum effective dose after oral administration. As to conditions: read-out: MED. The method in brief: as §1
Assay [5] relates to Rattus norvegicus. The assay can be described thus: Antiimplantation activity as minimum effective dose after oral administration. The following applies: read-out: MED. The method in brief:
as §1

As for `C#C[C@]1(O)CCC(C2CCc3cc(O)ccc3C2)C1(C)C` (stereo not given in full), the minimal effective dose turned out to be 0.75 mg/kg in the assay on Rattus norvegicus [1] and 0.025 mg/kg with Rattus norvegicus [2].

Consider `COc1ccc2c(c1)CCC(C1CCC(O)C1(C)C)C2` (stereo not given), for which the minimal effective dose was 10.5 mg/kg in the assay with Rattus norvegicus [3] and 1.5 mg/kg in the assay with Rattus norvegicus [2].

On to `CC1(C)C(O)CCC1C1CCc2cc(O)ccc2C1` (stereo not given), for which the values for the minimal effective dose in the assay with Rattus norvegicus [3] and in the assay on Rattus norvegicus [2] were 10 mg/kg and 0.01 mg/kg, respectively.

Take `C#C[C@]1(O)CCC(C2CCc3cc(OC)ccc3C2)C1(C)C` (stereo not given in full): the results for the minimal effective dose in the assay with Rattus norvegicus [2] and with Rattus norvegicus [4] were 0.025 mg/kg and 1 mg/kg, respectively.

With `C[C@]12CC[C@@H]3c4ccc(O)cc4CC[C@H]3[C@@H]1CC[C@@H]2O` [ESTRADIOL], the minimal effective dose in the assay on Rattus norvegicus [2] was 0.015 mg/kg.

With `C#C[C@]1(O)CC[C@H]2[C@@H]3CCc4cc(O)ccc4[C@H]3CC[C@@]21C` [ETHINYL ESTRADIOL], the minimal effective dose in the assay with Rattus norvegicus [5] turned out to be 0.15 mg/kg.
